# Source: PubChem
# Rows were chosen to be rich in hits. Some 4.1% of all compounds tested hit in one or more screens of this group.
# hERG protect = hERG (human) protection from proarrhythmic block; hit rate 0.51% among 310,000; activation (rescue from dofetilide block), less the hit threshold, % at 10 µM; CHO-hERG, FluxOR thallium flux, dofetilide IC70 present; Q12809; AID 1511;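 active = activation above the mean of controls blocked by dofetilide plus 5 SD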;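 note: thallium influx through hERG after potassium depolarization seen as dye fluorescence rise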
# KCC2 mod = modulators of human KCC2 chloride dependent transport; Q9H2X9; KCC2 cells, thallium flux FluoZin-2 fluorescence; B-score of Tl+ flux slope (higher = more flux/activation; lower = inhibition) at 10 µM; hit rate 2.2% among 190,000; AID 1456;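 active = thallium flux slope and its plate-corrected score both differing from the plate sample mean at a set confidence after two filtering rounds, in either direction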;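 note: slope of fluorescence scaled to starting intensity during 10 to 20 s after thallium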
# KCNK3 block = human KCNK3 channel inhibition, primary screen. O14649. CHO-KCNK3 thallium flux, FluxOR fluorescence; hits give low values. B-score at 10 µM. hit rate 0.84% among 340,000;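 active = B-score under library mean minus 4 SD, starting fluorescence ratio at most library mean plus 5 SD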;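 note: more negative B-score means stronger inhibition of thallium flux through KCNK3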
# Target sequence (O14649 whole entry, looked up): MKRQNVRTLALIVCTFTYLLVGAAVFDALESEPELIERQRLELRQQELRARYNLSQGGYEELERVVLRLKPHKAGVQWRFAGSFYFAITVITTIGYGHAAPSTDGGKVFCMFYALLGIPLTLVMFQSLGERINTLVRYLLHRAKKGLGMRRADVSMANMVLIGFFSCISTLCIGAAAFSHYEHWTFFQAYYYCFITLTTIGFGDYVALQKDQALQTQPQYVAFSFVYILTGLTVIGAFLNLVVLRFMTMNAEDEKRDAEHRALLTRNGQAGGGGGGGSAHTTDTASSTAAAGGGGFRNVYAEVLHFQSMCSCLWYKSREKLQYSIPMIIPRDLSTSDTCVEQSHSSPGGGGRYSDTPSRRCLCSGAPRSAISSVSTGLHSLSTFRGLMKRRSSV
# KCNK9 block = human KCNK9 channel inhibition. Q9NPC2. HEK293 KCNK9, FluxOR thallium flux fluorescence; hits give low values. B-score at 10 µM. hit rate 1.2% among 310,000;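 active = ratio B-score over 3 SD below the library mean, with starting fluorescence within 5 SD of its mean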;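 note: negative B-score means less thallium flux so channel inhibition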
# KCNQ1 inh = inhibitors of human KCNQ1 potassium channel; B-score at 10 µM; CHO-K1 KCNQ1, FluxOR thallium flux fluorescence; hits give high values; hit rate 1.3% among 310,000; AID 2642;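 active = compounds whose thallium flux B-score, printed positive for inhibition, exceeds three library SD while starting fluorescence stays within three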;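 note: channel opened by potassium depolarization with thallium stimulus after 20 min compound exposure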
# KCNQ1 pot = potentiators or activators of human KCNQ1 potassium channel; CHO-K1 KCNQ1, thallium flux FluxOR fluorescence; hits give high values; B-score at 10 µM; hit rate 0.35% among 310,000;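 active = fluorescence ratio B-score, a plate-corrected score, at least three library SD, with initial intensity B-score within 5 SD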
#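 Material: CHO-K1 cells stably expressing KCNQ1. Medium: assay buffer for compound exposure, DMSO matched across wells. Reagent: K+/Tl+ depolarizing stimulus. Compound dosing: single-concentration screen. Times: 37 °C overnight plating, 90-min dark dye load, 20-min compound pretreatment. Technique: FluxOR Tl+ flux fluorescence.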
# The depositor's hits bear a star; i = inactive; . = no result shown.
SMILES,hERG protect,KCC2 mod,KCNK3 block,KCNK9 block,KCNQ1 inh,KCNQ1 pot
Nc1ccc2nc3c(=O)n(CCc4ccccc4)c(=O)[nH]c3nc2c1,-26,i,i,i,8*,i
CC(CCc1ccc(O)cc1)NCCC(c1ccccc1)c1ccccc1 (centres undefined),-22,.,i,i,i,i
O=C(NC(=S)Nc1ccccc1N1CCOCC1)c1sc2ccccc2c1Cl,-7,3,i,i,i,13*
Cc1noc(C)c1CSCC(=O)N(C)CC(=O)Nc1ccccc1Br,-11,.,i,i,i,i
COc1ccccc1-c1cc(C(F)(F)F)nc(NCc2ccco2)n1,-22,.,i,-7.3*,i,i
O=C(CSc1ccccc1)N1CCc2ccccc21,-7,-1.7,i,i,i,i
CCOc1c(OC(C)=O)ccc(/C=C/c2ccc3cccc(OC(C)=O)c3n2)c1[N+](=O)[O-],-13,-0.32,i,i,12*,i
Cc1ccc(C2c3c(oc4ccc(Cl)cc4c3=O)C(=O)N2CCCN2CCOCC2)o1 (centres undefined),-7,6.6*,.,i,i,i
COc1ccccc1/C=C(/C(=O)OCC(=O)Nc1ccccc1C)c1ccccc1,-8,1.3,i,-7*,8*,i
Cc1[nH]n(-c2ccccc2)c(=O)c1N=Nc1nccs1,114*,25*,i,i,i,78*
CC1=CC(=O)O[C@@H]1[C@@]1(C)C[C@H]2OC(=O)C[C@H]3[C@@H](C)C(=O)C(O)=C1[C@@]23CO,-5,.,i,i,i,i
CCN1C(=O)/C(=C/c2ccc(C)s2)NC1=S,10*,.,i,i,i,10*
CC1(C)Cc2c(sc3[nH]c(=S)n(Cc4ccco4)c(=O)c23)CO1,.,9*,i,.,.,.
CCN(CC)S(=O)(=O)c1ccc(Cl)c(C(=O)NNC(=O)c2csc(N3CCOCC3)n2)c1,.,.,i,.,.,.
COc1ccccc1Nc1nc(NCCO)c2ccccc2n1,-11,-0.18,.,i,i,i
N#CC(=C(c1ccccc1)c1ccccc1)c1ccccc1,.,.,i,.,.,.
COc1cc(C(=O)Nc2nnc(CC(=O)NCc3ccccc3)s2)cc(OC)c1OC,-3,.,i,i,i,i
COc1cc(/C=C2/SC(=S)N(CC(=O)O)C2=O)ccc1OCC(=O)Nc1ccc(C)c(C)c1,19*,.,i,i,i,i
CCCNC(=S)Nc1cccc(C(F)(F)F)c1,-8,0.42,i,i,i,i
CCN1CCCC1CNC(=O)Cn1cc(C)c(=O)[nH]c1=O (centres undefined),.,.,i,.,.,.
CN(C)c1ccc(C(C(=O)NCc2ccccc2)N(Cc2ccco2)C(=O)c2snc(C(N)=O)c2N)cc1 (centres undefined),-14,.,i,i,i,i
Cc1ccc(S(=O)(=O)N2CCOCC2)cc1C(=O)NCCCn1ccnc1,4.7*,-0.63,i,i,i,i
O=C(CSc1nnc(CNC(=O)c2ccco2)o1)Nc1ccc(F)cc1,-10,.,i,i,i,i
CN(C)C(=N)c1n[nH]nc1SCc1ccc(Cl)c(Cl)c1,-11,0.36,i,i,i,i
CCCC(=O)NC1=C(Cl)C(=O)c2ccccc2C1=O,.,.,-9.3*,.,.,.
C=C1C(=O)C23C(O)C1CCC2C12CCCC(C)(COC(C)=O)C1C(O)C3(O)OC2 (centres undefined),.,.,i,.,.,.
CCOC(=O)c1c(N2C(=O)Nc3ccccc3N2O)n[nH]c1-c1cccc(Cl)c1,11*,0.048,i,i,i,36*
O=C(NC(=S)Nc1ccccc1N1CCOCC1)c1cccs1,3,39*,i,i,i,i
CCOc1ccc(NC(=O)COc2ccc(OC)cc2)cc1,-8,.,i,i,i,i
COc1ccc(C2CC(c3ccc(C)cc3)=NN2C(=O)c2ccccc2)cc1 (centres undefined),-3,.,i,i,i,i
